Values after ≈ are worked out from the molar mass of the structure shown.
Key:
Format in all cases: functional
[1] = tested on: Staphylococcus aureus; assay: Antimicrobial activity against Staphylococcus aureus ATCC 25923
[2] = tested on: Enterococcus faecalis; assay: Antimicrobial activity against vancomycin A-resistant Enterococcus faecalis BM 4166
Procedure, shortened: (§1)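 MIC measured in a microtiter plate-based antimicrobial assay, in μg/mL. VanA E. faecalis BM4166 is vancomycin- and teicoplanin-resistant; VanB E. faecalis ATCC 51299 is vancomycin-resistant and teicoplanin-sensitive. Both strains carry a vancomycin-inducible resistance pathway, switching from D-Ala-D-Ala to D-Ala-D-Lac cell-wall precursors on glycopeptide exposure.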

[3] = tested on: Enterococcus faecalis; assay: Antimicrobial activity against vancomycin B-resistant Enterococcus faecalis ATCC 51299; procedure, shortened: as §1

`CN[C@H](CC(C)C)C(=O)N[C@H]1C(=O)N[C@@H](CC(N)=O)C(=O)N[C@H]2C(=O)N[C@H]3C(=O)N[C@H](C(=O)N[C@@H](C(=O)O)c4cc(OC)cc(OC)c4-c4cc3ccc4OC)[C@H](O)c3ccc(c(Cl)c3)Oc3cc2cc(c3OC)Oc2ccc(cc2Cl)[C@H]1O` was tested. Which MIC [1] did it give?
Its MIC is 1.25 µg/mL (≈ 1.04 µM).

And the MIC [2]?
Its MIC is 80 µg/mL (≈ 66.7 µM).

And the MIC [3]?
Its MIC is 2.5 µg/mL (≈ 2.08 µM).

Which MIC [1] does the source give for `CN[C@H](CC(C)C)C(=O)N[C@H]1C(=O)N[C@@H](CC(N)=O)C(=O)N[C@H]2C(=O)N[C@H]3C(=O)N[C@H](C(=O)N[C@@H](C(=O)OC)c4cc(OC)cc(OC)c4-c4cc3ccc4OC)[C@H](O)c3ccc(c(Cl)c3)Oc3cc2cc(c3OC)Oc2ccc(cc2Cl)[C@H]1O` here?
The MIC was 1.25 µg/mL (≈ 1.03 µM).

What about the MIC [2] of the same molecule?
The MIC was 40 µg/mL (≈ 32.9 µM).

What about the MIC [3] of the same molecule?
Its MIC is 1.25 µg/mL (≈ 1.03 µM).

Which results are given for `CN[C@@H](CC(C)C)C(=O)N[C@H]1C(=O)N[C@@H](CC(N)=O)C(=O)N[C@H]2C(=O)N[C@H]3C(=O)N[C@H](C(=O)N[C@@H](C(=O)O)c4cc(O)cc(O)c4-c4cc3ccc4O)[C@H](O)c3ccc(c(Cl)c3)Oc3cc2cc(c3O[C@@H]2O[C@H](CO)[C@@H](O)[C@H](O)[C@H]2O[C@H]2C[C@](C)(NCc3ccc(-c4ccc(Cl)cc4)cc3)[C@H](O)[C@H](C)O2)Oc2ccc(cc2Cl)[C@H]1O`?
MIC [1]: 0.03 µg/mL (≈ 0.0182 µM); MIC [2]: 10 µg/mL (≈ 6.06 µM); MIC [3]: 0.03 µg/mL (≈ 0.0182 µM)

Which results are given for `CN[C@H](CC(C)C)C(=O)N[C@H]1C(=O)N[C@@H](CC(N)=O)C(=O)N[C@H]2C(=O)N[C@H]3C(=O)N[C@H](C(=O)N[C@@H](C(=O)O)c4cc(OC)cc(OC)c4-c4cc3ccc4O)[C@H](O)c3ccc(c(Cl)c3)Oc3cc2cc(c3O)Oc2ccc(cc2Cl)[C@H]1O`?
MIC [1]: 10 µg/mL (≈ 8.53 µM); MIC [2]: 640 µg/mL (≈ 546 µM); MIC [3]: 120 µg/mL (≈ 102 µM)

With `CN[C@H](CC(C)C)C(=O)N[C@H]1C(=O)N[C@@H](CC(N)=O)C(=O)N[C@H]2C(=O)N[C@H]3C(=O)N[C@H](C(=O)N[C@@H](C(=O)O)c4cc(OC)cc(O)c4-c4cc3ccc4OC)[C@H](O)c3ccc(c(Cl)c3)Oc3cc2cc(c3O)Oc2ccc(cc2Cl)[C@H]1O` as the molecule, how does the MIC [1] read?
The MIC was 10 µg/mL (≈ 8.53 µM).

And the MIC [2]?
The MIC was 640 µg/mL (≈ 546 µM).

What about the MIC [3] of the same molecule?
Its MIC is 120 µg/mL (≈ 102 µM).

Which results are given for `CN[C@H](CC(C)C)C(=O)N[C@H]1C(=O)N[C@@H](CC(N)=O)C(=O)N[C@H]2C(=O)N[C@H]3C(=O)N[C@H](C(=O)N[C@@H](C(=O)O)c4cc(OC)cc(OC)c4-c4cc3ccc4OC)[C@H](O)c3ccc(c(Cl)c3)Oc3cc2cc(c3O)Oc2ccc(cc2Cl)[C@H]1O`?
MIC [2]: 640 µg/mL (≈ 540 µM); MIC [3]: 10 µg/mL (≈ 8.43 µM)

For `CN[C@H](CC(C)C)C(=O)N[C@H]1C(=O)N[C@@H](CC(N)=O)C(=O)N[C@H]2C(=O)N[C@H]3C(=O)N[C@H](C(=O)N[C@@H](C(=O)O)c4cc(O)cc(O)c4-c4cc3ccc4O)[C@H](O)c3ccc(c(Cl)c3)Oc3cc2cc(c3OC)Oc2ccc(cc2Cl)[C@H]1O`, which MIC [1] is on record?
Its MIC is 1.25 µg/mL (≈ 1.08 µM).

What about the MIC [2] of the same molecule?
Its MIC is 240 µg/mL (≈ 207 µM).

What about the MIC [3] of the same molecule?
Its MIC is 40 µg/mL (≈ 34.5 µM).

For `CN[C@H](CC(C)C)C(=O)N[C@H]1C(=O)N[C@@H](CC(N)=O)C(=O)N[C@H]2C(=O)N[C@H]3C(=O)N[C@H](C(=O)N[C@H](C(=O)O)c4cc(O)cc(O)c4-c4cc3ccc4O)[C@H](O)c3ccc(c(Cl)c3)Oc3cc2cc(c3O)Oc2ccc(cc2Cl)[C@H]1O` [VANCOMYCIN AGLYCON], which MIC [1] is on record?
The MIC was 0.6 µg/mL (≈ 0.525 µM).

What about the MIC [2] of the same molecule?
Its MIC is > 100 µg/mL.

What about the MIC [3] of the same molecule?
The MIC was > 40 µg/mL.

With `CN[C@H](CC(C)C)C(=O)N[C@H]1C(=O)N[C@@H](CC(N)=O)C(=O)N[C@H]2C(=O)N[C@H]3C(=O)N[C@H](C(=O)N[C@H](C(=O)O)c4cc(O)cc(O)c4-c4cc3ccc4O)[C@H](O)c3ccc(c(Cl)c3)Oc3cc2cc(c3O[C@@H]2O[C@H](CO)[C@@H](O)[C@H](O)[C@H]2O[C@H]2C[C@](C)(N)[C@H](O)[C@H](C)O2)Oc2ccc(cc2Cl)[C@H]1O` [VANCOMYCIN] as the molecule, how does the MIC [2] read?
Its MIC is 2000 µg/mL (≈ 1380 µM).

And the MIC [3]?
Its MIC is 120 µg/mL (≈ 82.8 µM).
